Screens as filed in PubChem BioAssay.
Sampled rows, rich in hits. Any-hit rate of the full collection: about 4.8%.
Beta apoptosis: blocks beta cell apoptosis | INS-1E cytokine-induced death, ATP luminescence, 48 h; percent of positive-control rescue, neutral wells zero | protection from apoptosis, % (concentration not given with the values) | 300,000 tested, 0.8% active | AID 435005;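 active = Every replicate reaches about 75%, or at least half do and their mean reaches it too, limit read from the data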;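 also: higher means more ATP so stronger rescue from cytokine killing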
Efflux pump inh: inhibitors of Candida antifungal efflux pumps expressed in yeast; 330,000 tested, 0.44% active; AID 485275; S. cerevisiae Candida pump triplex, Nile Red efflux; inhibition, % at 10 µM;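 active = plate passing quality check with inhibition over a set limit, or well fluorescence over plate mean plus 4 SD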;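 also: Nile Red retained in pooled yeast measured as flow cytometry median fluorescence; higher means more Nile Red kept so more efflux inhibition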
CSC inhib: cancer stem cell inhibition | cancer stem cell-like cells viability, luminescence | inhibition, % at 7.5 µM | 300,000 tested, 1.1% active | AID 2717; in the data active = inhibition above about 75%; tested in HMLE shEcad cells
SUMO Mot1 rescue: SUMOylation pathway inhibition by Mot1-301 growth rescue; growth rescue, % at 18.8 µM; S. cerevisiae Mot1-301 growth rescue, ATP luminescence, 38.5C; percent above DMSO median, 100 means doubled; 320,000 tested, 1% active;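 active = every valid replicate shows activation above 250% relative to neutral control wells; inactive = the rest, any valid replicate at or below 250%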
WT yeast gro inh: growth inhibition of WT yeast, mitochondrial fusion screen; mitochondrial fusion phenotypic screen, WT strain; inhibition, % at 10 µM; 190,000 tested, 2.1% active; AID 1362; in the data active = inhibition above about 58%; tested in S. cerevisiae
T cruzi repl: blocks replication of Trypanosoma cruzi. T. cruzi beta-gal in NIH3T3, luminescence, 90 h. inhibition, % (test concentration not listed). 300,000 tested, 1.4% active;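 active = mean inhibition across valid replicates above about 55%, limit read from the data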;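 also: signal also drops with host cell toxicity which is not excluded here; higher percent means less beta-gal luminescence so fewer parasites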
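Assay system: NIH/3T3 host cells with β-galactosidase reporter T. cruzi; input: 5,000 host fibroblasts per well; compound: single 50 nL compound addition per well in DMSO; timing: ≥90 h infection period, 3 h prior cell attachment; measured by: GalScreen β-gal luminescence, detergent lysis, 60 min; evaluation: percent inhibition of parasite-derived β-gal signal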
Yeast Mot1 SUMO: yeast SUMO pathway inhibition in dose response. shares compounds with SUMO Mot1 rescue. S. cerevisiae Mot1-301 galactose growth, ATP luminescence, 24 h; -100 = growth of slx-deleted rescue strain. growth activity, percent, % at 42 µM. 2,300 tested, under 10 active. AID 493004;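 active = Signal drops as the depositor expects, and the fitted half-maximal dose is no more than ten times the top valid tested dose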;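 also: more negative values mean stronger growth rescue toward the control strain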
Hits are given with their value; – = inactive; ? = inconclusive; · = no result given; + = active, no number.

SMILES	Beta apoptosis	Efflux pump inh	CSC inhib	SUMO Mot1 rescue	WT yeast gro inh	T cruzi repl	Yeast Mot1 SUMO
CCOC(=O)C(=O)Nc1ncc(Cl)s1	–	–	–	–	·	–	·
O=C(Nc1cccc(C(F)(F)F)c1)Nn1cnnc1	–	–	–	–	·	–	·
O=c1cc(O)sc2ccccc12	–	–	–	–	–	–	·
CCCCn1c(N)c(N(CCOC)C(=O)c2cnccn2)c(=O)[nH]c1=O	·	–	–	765	·	–	–
Cc1ccc2c(c1)N(CC(=O)NCC1CCCO1)C(=O)C(C(C)C)O2 (stereo not given)	–	–	·	–	·	–	·
COc1ccccc1NC(=S)NC(=O)CCc1ccccc1	·	–	–	–	·	–	·
COCC(C)n1c(C)cc(C(=O)CSc2ccc(NC(C)=O)cc2)c1C (stereo not given)	–	–	–	+	–	–	–
O=C(NC1CCc2ccccc21)c1cc(COc2ccc(F)cc2F)on1 (stereo not given)	–	–	–	396	–	–	–
Nc1nonc1-n1nnc(C(=O)N/N=C/c2ccncc2)c1CSc1ccccc1	–	–	–	–	·	–	·
CCc1ccc(NC(=O)N2CCC(c3ccccc3)C2)cc1 (stereo not given)	–	–	–	929	–	–	–
Cc1ccc(-c2[nH]ncc2CNCCc2cnn(-c3ccccc3)c2)cc1C	–	–	–	923	·	–	–
COC(=O)c1cc2c(s1)-c1ccc(OC)cc1CC2	–	–	–	477	·	–	–
CCOc1ccccc1N(C(=O)Cn1nnnc1-c1ccc(C)o1)C(CC)C(=O)NC(C)(C)C (stereo not given)	–	–	–	–	–	–	·
O=c1cc(Cl)c(-c2ccccc2)nn1Cc1ccc(Cl)cc1	–	–	–	–	·	–	·
CC(C)(C)CC(=O)Nc1cc(S(=O)(=O)N2CCOCC2)ccc1N1CCCC1	–	–	–	508.4	·	–	–
CC1(C)Cc2c(cnn2-c2ccc(F)cc2)C(NC(=O)CCCN2CCCCC2=O)C1 (stereo not given)	–	–	–	523	·	–	–
CC(C)(C)C(=O)C(Cl)C(=O)Nc1ccccc1 (stereo not given)	–	–	–	604	·	–	–
CCCCn1c(=O)[nH]c(=O)c2c1ncn2Cc1ccco1	–	–	–	–	–	–	·
CCOc1cc(/C=N/NC(=O)C(=O)N/N=C/c2ccc(O)c(OCC)c2)ccc1O	–	–	–	768	·	–	–
N#Cc1cc2c(cc1NC(=O)CCn1cnnn1)OCO2	–	–	–	–	·	–	·
O=C(O)/C=C\C(=O)NC1CCCCC1	–	–	–	509	–	–	–
CCNc1cc(=O)n(C)c(=O)n1C	–	–	–	–	–	–	·
CCOc1ccc(N(C(C)C(=O)NC(C)CC)S(C)(=O)=O)cc1 (stereo not given)	–	–	–	397.3	–	–	–
CC(NC(=S)NC1CCC(C(C)(C)C)CC1)c1ccccc1 (stereo not given)	–	–	–	–	·	?	·
COc1ccc(NC(=O)C2CCN(S(=O)(=O)c3ccc4c(c3)NC(=O)C(C)S4)CC2)cc1 (stereo not given)	–	–	–	–	·	–	·
SMILES	Beta apoptosis	Efflux pump inh	CSC inhib	SUMO Mot1 rescue	WT yeast gro inh	T cruzi repl	Yeast Mot1 SUMO
CCCCOc1ccc(C(O)C(CN2CCOCC2)c2ccccc2)cc1 (stereo not given)	–	–	–	786.7	·	–	–
CCOC(=O)[C@@H]1[C@H]2COc3cc(OC)ccc3[C@H]2N2C(=O)N(c3ccc(C)cc3)C(=O)[C@@]12C	–	–	–	–	·	–	·
C=CCn1nc(-c2ccccc2)c(N2CCCCC2)cc1=O	–	–	–	–	–	–	·
CCOc1ccc(NC(=O)COC(=O)CCN2C(=O)C3CC=CCC3C2=O)cc1OCC (stereo not given)	–	–	·	–	·	·	·
CCCn1c(N)cc(=O)n(C)c1=O	–	–	–	–	–	–	·
O=C1CC(c2cccc(Br)c2)C2=C(COC2=O)N1 (stereo not given)	–	–	–	386.5	–	–	–
O=C(CSc1nnc(-c2cccs2)n1-c1ccccc1)c1ccc2c(c1)OCCO2	–	–	·	+	·	–	–
